Data on 34 compounds can be found in ChEMBL document CHEMBL3425510, “Discovery of bisamide-heterocycles as inhibitors of scavenger receptor BI (SR-BI)-mediated lipid uptake” (Bioorg Med Chem Lett, 2015).

Data set [1] addresses T1, Scavenger receptor class B member 1 (Mus musculus, UniProt Q61009).
T1 sequence (Q61009 whole entry): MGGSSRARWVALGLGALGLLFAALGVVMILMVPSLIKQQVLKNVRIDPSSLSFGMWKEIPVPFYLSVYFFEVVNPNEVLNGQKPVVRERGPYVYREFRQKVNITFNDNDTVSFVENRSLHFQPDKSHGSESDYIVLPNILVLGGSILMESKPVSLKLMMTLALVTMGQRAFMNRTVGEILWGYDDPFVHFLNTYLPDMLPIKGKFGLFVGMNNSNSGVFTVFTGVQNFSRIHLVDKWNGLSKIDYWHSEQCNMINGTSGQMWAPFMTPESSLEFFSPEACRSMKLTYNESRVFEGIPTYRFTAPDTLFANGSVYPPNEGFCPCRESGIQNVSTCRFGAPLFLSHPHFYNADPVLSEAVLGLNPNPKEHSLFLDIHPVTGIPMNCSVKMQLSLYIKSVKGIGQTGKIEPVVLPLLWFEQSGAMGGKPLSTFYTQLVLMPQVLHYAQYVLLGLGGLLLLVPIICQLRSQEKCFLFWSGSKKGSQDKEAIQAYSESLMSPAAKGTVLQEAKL
Put plainly: Inhibition of mouse SR-BI isoform 1 expressed in CHO cells assessed as reduction in transfer of fluorescent lipid DiI from human HDL particles into cells by fluorescence assay. Type of data set: cell-based. The essentials:
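ldlA[mSR-BI] cells (CHO, lacking LDL receptor, overexpressing mouse SR-BI), 10,000 per well, plated overnight in F12K/5% FCS. Medium swapped to Ham's F12/0.5% fatty acid-free BSA/25 mM HEPES pH 7.4 with DiI-HDL at 10 μg protein/ml final. Compound pinned in, 3 h at 37 °C, then two PBS (+Ca/Mg) washes. Bottom-read fluorescence; normalized to DMSO and 1 μM BLT-1.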

A short description of data set [2]: Stability in mouse plasma assessed as compound remaining at 5 uM after 5 hrs at 37 degC by UPLC-MS method. Type of data set: ADME, cell-free. To be noted: read-out: Stability. In outline: (§1)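 Plasma (human or mouse) diluted 50/50 with PBS pH 7.4, compound at 5 μM (0.95% acetonitrile, 0.05% DMSO). Run in duplicate, shaken 250 rpm at 37 °C. Sampled at 0 and 5 h; analysed by UPLC-MS with SIR detection.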

Data set [3] is described as follows: Stability in human plasma assessed as compound remaining at 5 uM after 5 hrs at 37 degC by UPLC-MS method. Type of data set: ADME, cell-free. To be noted: read-out: Stability. In outline: as §1
The subject of data set [4] is CHO. Put plainly: Inhibition of general receptor-mediated endocytosis in SR-BI isoform 1 expressing CHO cells assessed as effect on endocytosis of Alexa-594-labeled transferrin up to 35 uM. The class given is functional, cell-based. To be noted: Cricetulus griseus.
Data set [5] in a line: Stability in mouse liver microsomes assessed as compound remaining at 1 uM in presence of NADPH at 37 degC after 1 hr by UHPLC-MS method. The class given is ADME. To be noted: read-out: Stability. In outline:
(§2)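 Liver microsomes (human or mouse) in PBS pH 7.4, final 1 μM compound, 0.3 mg/mL microsomes, 0.5 mM NADPH, 1% DMSO. Run in duplicate at 37 °C with 250 rpm shaking. Sampled at 0 and 1 h.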
(In general: Liver microsomes are a subcellular fraction often used to study metabolism.)

Data set [6] can be described thus: Aqueous solubility in PBS buffer with 1% DMSO at 100 uM incubated for 24 hrs by UPLC-MS method. The class given is physicochemical. The essentials: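 Duplicate samples at 100 μM in PBS pH 7.4 with 1% DMSO, plus matching samples in 100% DMSO. Shaken 250 rpm for 24 h at room temperature. Quantified by UPLC-MS with SIR detection on a single quadrupole; PBS response fitted to a two-point calibration made from the DMSO samples.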

Data set [7] can be described thus: Stability in human liver microsomes assessed as compound remaining at 1 uM in presence of NADPH at 37 degC after 1 hr by UHPLC-MS method. The class given is ADME. To be noted: read-out: Stability. The essentials:
as §2

The target in data set [8] is T1, Scavenger receptor class B member 1. In words: Inhibition of mouse SR-BI isoform 1 expressed in CHO cells assessed as increase in binding of Alexa-488-labeled HDL particles to cells. Type of data set: cell-based. The essentials: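 ldlA[mSR-BI] cells (LDL receptor-deficient CHO overexpressing mouse SR-BI), 10,000/well in Ham's F12K/5% FCS, grown overnight. Medium swapped for Ham's F12/0.5% fatty acid-free BSA/25 mM HEPES pH 7.4 containing 10 ug/mL Alexa 488-HDL (dye bound covalently to apolipoprotein). Compounds pinned in, 1 uM BLT-1 as positive control, 3 h at 37°C. Cells washed twice with PBS (+Ca/Mg), bottom-read fluorescence, normalised to DMSO and BLT-1 wells.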

For data set [9], the system named is CHO. Put plainly: Cytotoxicity against CHO cells after 24 hrs. To be noted: chinese hamster. Type of data set: cell-based, Cricetulus griseus.

The structures appear in SMILES notation. In brackets after ≈: the same amount, converted by molar mass. Activity calls are given as the source filed them. No cut-off for these calls is given here.

On to `CC(C(=O)NC1CCCC1)N(C(=O)Cn1nnc(-c2cccc(F)c2)n1)C1CCCCC1` (stereo not drawn), for which, in [1], the IC50 – broadly, the concentration that inhibits the measured activity by half – turned out to be 380 nM.

With `COc1cccc(-c2nnn(CC(=O)N(C3CCCCC3)C(C)C(=O)NC3CCCC3)n2)c1` (stereo not drawn), the IC50 in data set [1] is 180 nM.

For the compound `COc1ccc(-c2nnn(CC(=O)N(C3CCCCC3)C(C)C(=O)NC3CC3)n2)cc1OC` (stereo not drawn), the IC50 in data set [1] was determined as 420 nM.

Regarding `Cc1ccc(-c2nnn(CC(=O)N(C3CCCCC3)C(C)C(=O)NC3CCCC3)n2)cc1` (stereo not drawn), the IC50 in data set [1] was 490 nM.

On to `COc1ccc(-c2nnn(CC(=O)N(C3CCCCC3)C(C)C(=O)NC(C)C)n2)cc1OC` (stereo not drawn), for which the IC50 in data set [1] worked out at 810 nM.

As for `CC(C(=O)NC1CCCC1)N(C(=O)Cc1ccccc1)C1CCCCC1` (stereo not drawn), in data set [1], the IC50 turned out to be 37000 nM.

As to `COc1ccc(-c2nnn(CC(=O)N(C3CCCCC3)C(C)C(=O)N(C)C3CCCC3)n2)cc1OC` (stereo not drawn), in [1], the IC50 was 1600 nM.

As for `CC(C(=O)NC1CCCC1)N(C(=O)Cn1nnc(-c2ccc(F)cc2)n1)C1CCCCC1` (stereo not drawn), the 50% inhibitory concentration (IC50) in [1] stood at 130 nM.

Consider `COc1ccc(-c2nnn(CC(=O)N(C)C(C)C(=O)NC3CCCC3)n2)cc1OC` (stereo not drawn), for which, in data set [1], the IC50 turned out to be 19000 nM.

As for `CC(C(=O)NC1CCCC1)N(C(=O)Cn1nnc(-c2ccc(Cl)cc2)n1)C1CCCCC1` (stereo not drawn), in data set [1], the IC50 was 170 nM.

As for `CC(C(=O)NC1CCCC1)N(C(=O)Cn1nnc(-c2ccccc2)n1)C1CCCCC1` (stereo not drawn), in data set [1], the half-inhibitory concentration (IC50) was found to be 370 nM.

As for `COc1ccccc1-c1nnn(CC(=O)N(C2CCCCC2)C(C)C(=O)NC2CCCC2)n1` (stereo not drawn), the 50% inhibitory concentration (IC50) in [1] is over 25000 nM.

Take `COc1ccc(-c2nnn(CC(=O)N(C3CCN(C)CC3)C(C)C(=O)NC3CCCC3)n2)cc1OC` (stereo not drawn): the IC50 in data set [1] is over 25000 nM.

Take `COc1ccc(-c2nnn(CC(=O)N(C3CCCCC3)C(C)(C)C(=O)NC3CCCC3)n2)cc1OC`: the IC50 in data set [1] came out at 19000 nM.

With `C[C@H](C(=O)NC1CCCC1)N(C(=O)Cn1nnc(-c2ccc3c(c2)OCO3)n1)C1CCCCC1`, the remaining at 5 h, 5 µM in [2] and in data set [3] was over 99% each time. In addition, the inhibition entry in the data set on CHO [4] was “inactive”. In addition, the remaining at 1 h, 1 µM in [5] and in [7] was under 1% throughout. In addition, in [1], the IC50 was determined as 17 nM. In [6], the kinetic solubility (in general, the concentration staying in solution when a stock, usually in DMSO, is diluted into the medium) at 24 h, 100 µM stood at 28 µM (≈ 13.1 µg/mL). Moreover, the EC50 (usually the concentration at which the effect is half-maximal) in data set [8] was determined as 270 nM.

As to `COc1ccc(-c2nc(CC(=O)N(C3CCCCC3)C(C)C(=O)NC3CCCC3)co2)cc1OC` (stereo not drawn), the IC50 in [1] is 130 nM.

Take `COc1ccc(-c2nnn(CC(=O)N(C3CCCCC3)C(C)C(=O)NC(C)(C)C)n2)cc1OC` (stereo not drawn): the half-maximal inhibitory concentration (IC50) in [1] came out at 17000 nM.

As for `O=C(CN(C(=O)Cn1nnc(-c2ccc3c(c2)OCO3)n1)C1CCCCC1)NC1CCCC1`, the half-maximal inhibitory concentration (IC50) in data set [1] turned out to be 26 nM.

Consider `COCC(=O)N1CCc2cc(-c3csc(NC(=O)c4cc(OC)cc(OC)c4)n3)ccc21`, for which the solubility (kinetic) at 24 h, 100 µM in data set [6] came to 0.57 µM (≈ 0.259 µg/mL).

For `COc1ccc(-c2nnn(CC(=O)N(C3CCCCC3)C(C)C(=O)NC3CCCC3)n2)cc1OC` (stereo not drawn), the Activity result in the data set with CHO [9] is “Non-toxic”. Further, the IC50 in [1] was found to be 55 nM. The kinetic solubility at 24 h, 100 µM in data set [6] came out at 114 µM (≈ 55.2 µg/mL).

Consider `CC(C(=O)NC1CCCC1)N(C(=O)Cn1nnc(-c2ccc(Cl)c(Cl)c2)n1)C1CCCCC1` (stereo not drawn), for which the IC50 in data set [1] was 180 nM.

As for `COc1ccc(-c2nnn(CC(=O)N(C3CCCC3)C(C)C(=O)NC3CCCC3)n2)cc1OC` (stereo not drawn), the half-inhibitory concentration (IC50) in [1] worked out at 110 nM.

For `COc1ccc(-c2nnn(CC(=O)N(C3CCCCC3)C(C)C(=O)NC3CCCCC3)n2)cc1OC` (stereo not drawn), the IC50 in data set [1] amounted to 200 nM.

As for `COc1ccc(-c2nnn(CC(=O)N(CC3CCCCC3)C(C)C(=O)NC3CCCC3)n2)cc1OC` (stereo not drawn), in data set [1], the IC50 came to 1600 nM.

Consider `CC(C(=O)NC1CCCC1)N(C(=O)Cn1nnc(-c2ccc3c(c2)OC(F)(F)O3)n1)C1CCCCC1` (stereo not drawn), for which, in [1], the IC50 was found to be 230 nM.

For `COc1ccc(-c2cc(CC(=O)N(C3CCCCC3)C(C)C(=O)NC3CCCC3)no2)cc1OC` (stereo not drawn), in data set [1], the half-maximal inhibitory concentration (IC50) is 23 nM.

`COc1ccc(-c2nc(CC(=O)N(C3CCCCC3)C(C)C(=O)NC3CCCC3)cs2)cc1OC` (stereo not drawn): in data set [1], the IC50 came to 6300 nM.

With `COc1ccc(-c2nnn(CC(=O)N(C3CCCCC3)C(C(=O)NC3CCCC3)C(C)C)n2)cc1OC` (stereo not drawn), the IC50 in data set [1] was over 25000 nM.

Turning to `COc1ccc(-c2nnn(CC(=O)N(C3CC3)C(C)C(=O)NC3CCCC3)n2)cc1OC` (stereo not drawn), the IC50 in data set [1] turned out to be 7500 nM.

Regarding `CC(C(=O)NC1CCCC1)N(C(=O)Cn1nnc(-c2ccc3c(c2)OCO3)n1)C1CCCCC1` (stereo not drawn), in data set [1], the IC50 worked out at 27 nM.

With `COc1ccc(-c2nnn(CC(=O)N(C3CCCCC3)C(C)C(=O)N3CCCCC3)n2)cc1OC` (stereo not drawn), the IC50 in data set [1] came to 7100 nM.

For the compound `CC(C(=O)NC1CCCC1)N(C(=O)Cn1nnc(-c2ccccc2F)n1)C1CCCCC1` (stereo not drawn), in [1], the IC50 came out at 620 nM.

Consider `CC(C(=O)NC1CCCC1)N(C(=O)Cn1nnc(-c2ccc3c(c2)OCO3)n1)C1CCOCC1` (stereo not drawn), for which the IC50 in data set [1] is 840 nM.

Take `CC(C(=O)NC1CCCC1)N(C(=O)Cn1nnc(-c2ccccc2Cl)n1)C1CCCCC1` (stereo not drawn): the IC50 in data set [1] turned out to be 3800 nM.
